Assay results taken from PubChem BioAssay.
Active and inactive are the calls of the source.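 Rule for the calls, unless noted: active = duplicate-averaged activation above buffer control mean plus 5 SD of those controls; inactive = the rest.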

system: not listed separately; experiment: nonspecific flux increase, KCNQ1-free cells – parental CHO cells, counter-screen for KCNQ1 potentiator project (AID 493006); conditions: parental CHO-K1 cells, FluxOR thallium flux, at 10 µM; active compounds read high;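 for activation: fluorescence ratio of max minus min over baseline after K+ and Tl+ depolarization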
Method in brief: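 Benchmarks – buffer and R-L3 controls · Assay system – untransfected host CHO-K1 cells with FluxOR thallium dye · Measure – fluorescence change ratio scaled 0% buffer, 100% R-L3 · Technique – kinetic thallium-flux fluorescence · Timing – overnight 37 °C plating, 90 min RT dye, 20 min compound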

| Compound | activation | outcome |
| --- | --- | --- |
| CCCCCCCCCCC[N+](C)(C)CC/C=C1/c2ccccc2Sc2ccc(Cl)cc21 | 184% (active) | – |
| CCCCCCCCCCCCC/C=C/[C@@H](O)[C@@H](N)CO | 406% (active) | – |
| COc1ccc(/C(O)=C2/C(=O)C(=O)N(CCCN(C)C)C2c2ccc(Cl)cc2)cc1OC (stereo not given) | – | inactive |
| CN(C(=O)c1cc(COc2c(F)cccc2F)on1)C1CCOC1 (stereo not given) | – | inactive |
| CCN(CC)CC(=O)Nc1ccc2c(c1)Nc1ccccc1CC2 | 234% (active) | – |
| C=CCC(=O)N1CCC(n2nccc2NC(=O)CCOc2ccccc2)CC1 | – | inactive |
| O=[N+]([O-])c1ccc(/C([O-])=C(/C(=S)NCc2ccco2)[n+]2ccccc2)cc1 | – | inactive |
| Cc1ccc(C(=O)NCCC(=O)NCc2cc(=O)n(C)c(=O)n2C)cc1 | – | inactive |
| CCC(=O)NNc1nc2c(Cl)cccc2s1 | – | inactive |
| CC1(C)CC[C@]2(C(=O)O)CC[C@]3(C)C(=CCC4[C@@]5(C)CC[C@H](O)C(C)(C)C5[C@H](O)C[C@]43C)[C@@H]2C1 (stereo not given in full) | 184% (active) | – |
| COc1ccccc1/C=C1\N=C(C(C)(C)C)OC1=O | – | inactive |
| CCCCc1nc2sc3c(SCCN(C)C)ncnc3c2c2c1CCC2 | 207% (active) | – |
| CCC1(c2ccc(Cl)cc2)NC(=S)N(c2ccc(C)cc2)N1 (stereo not given) | 574% (active) | – |
| Cc1ccccc1-n1cnnc1SCC(=O)N1CCN(c2ccccc2)CC1 | 200% (active) | – |
| CCOc1ccc(-c2noc(CCC(=O)NC3CCCC3)n2)cc1OC | – | inactive |
| COc1cc(Br)cc(/C=N/c2ncn[nH]2)c1O | 140% (active) | – |
| O=C(CSc1nc(=O)n2ccccc2n1)NCc1ccccc1 | – | inactive |
| COc1cc(C2C(C#N)=C(N)Oc3cc(O)ccc32)cc2c1OCO2 (stereo not given) | – | inactive |
| CCOc1ccc(C(C#N)N2CCOCC2)cc1OC (stereo not given) | – | inactive |
| CS(=O)(=O)c1ccc(C(=O)OCc2nnc(-c3ccc(Cl)cc3)o2)cc1[N+](=O)[O-] | – | inactive |

| Compound | activation | outcome |
| --- | --- | --- |
| CCOC(=O)c1sc2ncnc(NCC(c3cccs3)N(C)C)c2c1C (stereo not given) | 255% (active) | – |
| CCCN1CCC(NC(=S)Nc2cccc(Cl)c2Cl)CC1 | – | inactive |
| Cc1nn(-c2ccccc2)nc1C(=O)NNC(=O)c1cccc2ccccc12 | – | inactive |
| Cc1cc(Cl)n2nc(C)c(-c3ccc(Cl)cc3)c2n1 | 216% (active) | – |
| O=C(CSc1cccc[n+]1[O-])c1cc(Cl)ccc1Cl | – | inactive |
| Cc1ccc(C(=O)CC(=O)COc2ccc(Cl)cc2C)cc1 | – | inactive |
| COc1cccc2sc(N(CCCN(C)C)C(=O)CCS(=O)(=O)c3ccccc3)nc12 | – | inactive |
| CC(CCc1ccccc1)NC(=S)NC(=O)c1ccco1 (stereo not given) | 214% (active) | – |
| N#C/C(=C/c1cn(-c2ccccc2)nc1-c1cccc(S(=O)(=O)N2CCOCC2)c1)C(=O)NCc1ccco1 | – | inactive |
| COc1ccc(-n2c(=S)[nH]c3c(oc4ccccc43)c2=O)cc1 | – | inactive |
| COC(=O)[C@@H]1CCCN1C(=O)CCc1nnc(CCC2CCCCC2)o1 | – | inactive |
| CC1=NN(C(N)=S)C(=O)C1N=Nc1cccc(Cl)c1C (stereo not given) | 1010% (active) | – |
| OC1(c2ccc(Br)cc2)CCNCC1 | – | inactive |
| CC1CCCC(NC(=S)NC(=O)c2cncc(Br)c2)C1C (stereo not given) | – | inactive |
| CCc1ccc(/C=C/C(=O)C2C(=O)c3ccccc3C2=O)cc1 | 284% (active) | – |
| C/C(=N\Nc1nc2ccccc2[nH]1)c1ccc(Cl)s1 | – | inactive |
| O=c1c(O)c(-c2cccs2)oc2ccccc12 | 290% (active) | – |
| CCN(C(=O)COC(=O)C(Cc1ccccc1)N1C(=O)c2ccccc2C1=O)C1CCS(=O)(=O)C1 (stereo not given) | – | inactive |
| CS(=O)(=O)N1CCN(c2ccccc2NC(=O)CSc2nnc(-c3ccco3)o2)CC1 | – | inactive |
| Cc1sc2nc(CN3CCOCC3)[nH]c(=S)c2c1C | 312% (active) | – |

molecular target: Potassium voltage-gated channel subfamily KQT member 1 (Homo sapiens) (UniProt P51787); experiment: enhancement of KCNQ1 channel thallium flux – FluxOR thallium flux, CHO cells, duplicates, confirmation (AID 493007;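 active = potentiation averaged over duplicate wells exceeding buffer-only control mean by more than 3 SD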;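 for outcome: cells depolarized by a potassium plus thallium sulfate stimulus after compound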); conditions: KCNQ1 cell line, FluxOR thallium flux fluorescence, at 10 µM; active compounds read high, % of reference activator effect, buffer zero
Method in brief: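 Material: CHO cells stably expressing the KCNQ1 potassium channel / Times: dye 90 min then compound 20 min, both at room temperature / Detection: kinetic thallium influx fluorescence with FluxOR dye, 10 s baseline, 110 s post-stimulus / Benchmarks: buffer-only wells as 0% and R-L3 activator as 100% / Replicates: each compound tested in duplicate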

Potassium voltage-gated channel subfamily KQT member 1 (Homo sapiens), sequence (P51787 whole entry, looked up): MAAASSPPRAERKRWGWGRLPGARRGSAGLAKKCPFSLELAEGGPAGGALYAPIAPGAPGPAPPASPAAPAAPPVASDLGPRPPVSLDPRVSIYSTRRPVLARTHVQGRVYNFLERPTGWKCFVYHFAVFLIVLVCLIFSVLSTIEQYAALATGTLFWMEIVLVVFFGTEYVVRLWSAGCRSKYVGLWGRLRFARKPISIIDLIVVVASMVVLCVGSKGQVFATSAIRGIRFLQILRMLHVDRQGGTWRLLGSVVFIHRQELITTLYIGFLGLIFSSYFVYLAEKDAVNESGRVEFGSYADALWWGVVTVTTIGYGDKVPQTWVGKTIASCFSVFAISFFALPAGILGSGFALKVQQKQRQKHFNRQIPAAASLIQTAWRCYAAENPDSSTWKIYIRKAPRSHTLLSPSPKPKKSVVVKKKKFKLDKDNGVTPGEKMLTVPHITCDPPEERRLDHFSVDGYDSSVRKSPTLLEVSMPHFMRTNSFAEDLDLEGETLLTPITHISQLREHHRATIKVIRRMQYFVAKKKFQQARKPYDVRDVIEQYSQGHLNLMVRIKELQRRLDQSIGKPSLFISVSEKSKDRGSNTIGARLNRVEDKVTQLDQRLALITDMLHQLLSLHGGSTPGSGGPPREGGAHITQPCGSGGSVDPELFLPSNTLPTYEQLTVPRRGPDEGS

| Compound | potentiation | outcome |
| --- | --- | --- |
| CCCCCCCCCCC[N+](C)(C)CC/C=C1/c2ccccc2Sc2ccc(Cl)cc21 | 64% (active) | – |
| CCCCCCCCCCCCC/C=C/[C@@H](O)[C@@H](N)CO | 218% (active) | – |
| COc1ccc(/C(O)=C2/C(=O)C(=O)N(CCCN(C)C)C2c2ccc(Cl)cc2)cc1OC (stereo not given) | – | inactive |
| CN(C(=O)c1cc(COc2c(F)cccc2F)on1)C1CCOC1 (stereo not given) | – | inactive |
| CCN(CC)CC(=O)Nc1ccc2c(c1)Nc1ccccc1CC2 | 98% (active) | – |
| C=CCC(=O)N1CCC(n2nccc2NC(=O)CCOc2ccccc2)CC1 | – | inactive |
| O=[N+]([O-])c1ccc(/C([O-])=C(/C(=S)NCc2ccco2)[n+]2ccccc2)cc1 | – | inactive |
| Cc1ccc(C(=O)NCCC(=O)NCc2cc(=O)n(C)c(=O)n2C)cc1 | – | inactive |
| CCC(=O)NNc1nc2c(Cl)cccc2s1 | – | inactive |
| CC1(C)CC[C@]2(C(=O)O)CC[C@]3(C)C(=CCC4[C@@]5(C)CC[C@H](O)C(C)(C)C5[C@H](O)C[C@]43C)[C@@H]2C1 (stereo not given in full) | 40.5% (active) | – |
| COc1ccccc1/C=C1\N=C(C(C)(C)C)OC1=O | – | inactive |
| CCCCc1nc2sc3c(SCCN(C)C)ncnc3c2c2c1CCC2 | 122% (active) | – |
| CCC1(c2ccc(Cl)cc2)NC(=S)N(c2ccc(C)cc2)N1 (stereo not given) | 302% (active) | – |
| Cc1ccccc1-n1cnnc1SCC(=O)N1CCN(c2ccccc2)CC1 | 49.5% (active) | – |
| CCOc1ccc(-c2noc(CCC(=O)NC3CCCC3)n2)cc1OC | – | inactive |
| COc1cc(Br)cc(/C=N/c2ncn[nH]2)c1O | 18.5% (active) | – |
| O=C(CSc1nc(=O)n2ccccc2n1)NCc1ccccc1 | – | inactive |
| COc1cc(C2C(C#N)=C(N)Oc3cc(O)ccc32)cc2c1OCO2 (stereo not given) | – | inactive |
| CCOc1ccc(C(C#N)N2CCOCC2)cc1OC (stereo not given) | – | inactive |
| CS(=O)(=O)c1ccc(C(=O)OCc2nnc(-c3ccc(Cl)cc3)o2)cc1[N+](=O)[O-] | 30.5% (active) | – |

| Compound | potentiation | outcome |
| --- | --- | --- |
| CCOC(=O)c1sc2ncnc(NCC(c3cccs3)N(C)C)c2c1C (stereo not given) | 87% (active) | – |
| CCCN1CCC(NC(=S)Nc2cccc(Cl)c2Cl)CC1 | – | inactive |
| Cc1nn(-c2ccccc2)nc1C(=O)NNC(=O)c1cccc2ccccc12 | 53% (active) | – |
| Cc1cc(Cl)n2nc(C)c(-c3ccc(Cl)cc3)c2n1 | 256% (active) | – |
| O=C(CSc1cccc[n+]1[O-])c1cc(Cl)ccc1Cl | – | inactive |
| Cc1ccc(C(=O)CC(=O)COc2ccc(Cl)cc2C)cc1 | 180% (active) | – |
| COc1cccc2sc(N(CCCN(C)C)C(=O)CCS(=O)(=O)c3ccccc3)nc12 | – | inactive |
| CC(CCc1ccccc1)NC(=S)NC(=O)c1ccco1 (stereo not given) | 69.5% (active) | – |
| N#C/C(=C/c1cn(-c2ccccc2)nc1-c1cccc(S(=O)(=O)N2CCOCC2)c1)C(=O)NCc1ccco1 | – | inactive |
| COc1ccc(-n2c(=S)[nH]c3c(oc4ccccc43)c2=O)cc1 | – | inactive |
| COC(=O)[C@@H]1CCCN1C(=O)CCc1nnc(CCC2CCCCC2)o1 | – | inactive |
| CC1=NN(C(N)=S)C(=O)C1N=Nc1cccc(Cl)c1C (stereo not given) | 665% (active) | – |
| OC1(c2ccc(Br)cc2)CCNCC1 | – | inactive |
| CC1CCCC(NC(=S)NC(=O)c2cncc(Br)c2)C1C (stereo not given) | 32% (active) | – |
| CCc1ccc(/C=C/C(=O)C2C(=O)c3ccccc3C2=O)cc1 | 118% (active) | – |
| C/C(=N\Nc1nc2ccccc2[nH]1)c1ccc(Cl)s1 | – | inactive |
| O=c1c(O)c(-c2cccs2)oc2ccccc12 | 115% (active) | – |
| CCN(C(=O)COC(=O)C(Cc1ccccc1)N1C(=O)c2ccccc2C1=O)C1CCS(=O)(=O)C1 (stereo not given) | – | inactive |
| CS(=O)(=O)N1CCN(c2ccccc2NC(=O)CSc2nnc(-c3ccco3)o2)CC1 | – | inactive |
| Cc1sc2nc(CN3CCOCC3)[nH]c(=S)c2c1C | 69.5% (active) | – |
